The record followed here is paper PMC4909612 (EBioMedicine, 2016).

Values joined by “and” are separate entries in the source; they are usually repeats but may differ in a detail not shown here. Equal entries are not always repeated.

Experiment [1] deals with intracellular tyrosine kinase domain of human PDGFR-β. Put plainly: PDGFR-β activity assay kit. It is filed as biochemical. The note with it: n = 6 each group. A digest of the protocol:
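Human PDGFR-β kinase activity was measured with a commercial PDGFR-β activity assay kit, n = 6 per group. Values are means ± SEM from three independent experiments, compared with the control group.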

Experiment [2] deals with human PDGFR-β (Met 1-Lys 531) protein (human) (UniProt P09619). Put plainly: MST.
Experiment [3] has the same target. The experiment in a line: SPR.
Experiment [4] addresses human PDGFR-β (Met 1-Lys 531) protein with the Phe136/Ala136 and Phe138/Ala138 mutations (human) (UniProt P09619). Put plainly: SPR. (SPR reads the build-up and loss of mass on a sensor chip optically.)

Usually Kd stands for the constant that tells how readily two partners part at equilibrium. High values mean weaker binding, low ones tighter binding.

`CCN(CC)CCNC(=O)c1c(C)[nH]c(/C=C2\C(=O)Nc3ccc(F)cc32)c1C` [sunitinib]: the “effect on the activated intracellular tyrosine kinase domain / kinase activity of human PDGFR-β” value in experiment [1] is on record as “very obvious inhibitory effect”.

destruxin A5 (peptide): the Kd is 5.43 µM in experiment [2]; 4.92 µM and 8.02 µM in experiment [3]; 99.5 µM in experiment [4]. Moreover, the dH in experiment [3] is -2.28 kcal·M^(− 1).
